{
  "source": "ChEMBL document CHEMBL1131621",
  "about": "“Synthesis and activity of dipeptides, linked to targeting ligands, as specific NK cell enhancers” (1998)",
  "key": {"[1]": {"assay": "In vitro Natural Killer cell activity (Activation of murine splenocyte NK cells by its ability to lyze YAC-1 target cells in chromium release assay) relative to interleukin 2 at 10E-4 to 10E-12 M conc.", "type": "functional, Mus musculus", "in_short": "(§1)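 Spleens from female C57BL/6 (H-2b) mice, 6–8 weeks old, homogenized in RPMI 1640 with 10% FCS and 2 mM L-glutamine. Mononuclear cells isolated on a Lympholyte M gradient (800g, 20 min), washed in PBS, viability checked by trypan blue. 5×10^5 splenocytes with compound incubated 4 h with 5×10^3 51Cr-labelled YAC-1 cells; % specific lysis from released chromium. Compounds tested at 10^-4–10^-12 M. Peak activity scored relative to IL 2 (100%) in 20% bands. Actives run 2–5 times, inactives once.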"}, "[2]": {"assay": "In vitro Natural Killer cell activity (Activation of murine splenocyte NK cells by its ability to lyze YAC-1 target cells in chromium release assay) relative to interleukin 2; Range 0-20%", "type": "functional, Mus musculus", "in_short": "as §1"}, "[3]": {"assay": "In vitro Natural Killer cell activity (Activation of murine splenocyte NK cells by its ability to lyze YAC-1 target cells in chromium release assay) relative to interleukin 2 at 10e-4; Range 101-120%"}, "[4]": {"assay": "In vitro Natural Killer cell activity (Activation of murine splenocyte NK cells by its ability to lyze YAC-1 target cells in chromium release assay) relative to interleukin 2 at 10E-8 to 10E-12 M conc; Range 41-60%", "type": "functional, Mus musculus", "in_short": "as §1"}, "[5]": {"assay": "In vitro Natural Killer cell activity (Activation of murine splenocyte NK cells by its ability to lyze YAC-1 target cells in chromium release assay) relative to interleukin 2 at 10E-4 to 10E-12 M conc; Range 21-40%", "type": "functional, Mus musculus", "in_short": "as §1"}, "Mus musculus [6]": {"organism": "Mus musculus", "assay": "Peak or the range of peak activity relative to positive IL 2 control; Range 10e-8-10e-4", "type": "functional", "in_short": "as §1"}, "[7]": {"assay": "In vitro Natural Killer cell activity (Activation of murine splenocyte NK cells by its ability to lyze YAC-1 target cells in chromium release assay) relative to interleukin 2 at 10E-4 to 10E-8 M conc; Range 21-40%", "type": "functional, Mus musculus", "in_short": "as §1"}, "[8]": {"assay": "In vitro Natural Killer cell activity (Activation of murine splenocyte NK cells by its ability to lyze YAC-1 target cells in chromium release assay) relative to interleukin 2 at 10E-4 to 10E-12 M conc; Range 61-80%", "type": "functional, Mus musculus", "in_short": "as §1"}, "Mus musculus [9]": {"organism": "Mus musculus", "assay": "Peak or the range of peak activity relative to positive IL 2 control; Range 10e-12-10e-5", "type": "functional", "in_short": "as §1"}, "[10]": {"assay": "In vitro Natural Killer cell activity (Activation of murine splenocyte NK cells by its ability to lyze YAC-1 target cells in chromium release assay) relative to interleukin 2 at 10E-4 to 10E-12 M conc; Range 81-100%", "type": "functional, Mus musculus", "in_short": "as §1"}, "[11]": {"assay": "In vitro Natural Killer cell activity (Activation of murine splenocyte NK cells by its ability to lyze YAC-1 target cells in chromium release assay) relative to interleukin 2 at 10E-4 to 10E-12 M conc; Range 41-60%", "type": "functional, Mus musculus", "in_short": "as §1"}, "Mus musculus [12]": {"organism": "Mus musculus", "assay": "Peak or the range of peak activity relative to positive IL 2 control; Range 10e-12-10e-4", "type": "functional", "in_short": "as §1"}},
  "data": [
    {"smiles": "CC1OC(OCCCCCCNC(=O)[C@H](CCCN)NC(=O)[C@@H](C)N)C(O)C(O)C1O", "note": "(stereo partly drawn)", "values": [
      {"measurement": "Stimulation", "setting": "[1]", "result": 0, "unit": "%"}
    ]},
    {"smiles": "C[C@@H](N)C(=O)N[C@@H](CCC(N)=O)C(=O)NCCCCCCCl", "values": [
      {"measurement": "Stimulation", "setting": "[2]", "result": 0, "unit": "%"}
    ]},
    {"smiles": "C[C@@H](N)C(=O)N[C@@H](CCC(N)=O)C(=O)NCCCCCCN", "values": [
      {"measurement": "Stimulation", "setting": "[3]", "result": 101, "unit": "%"}
    ]},
    {"smiles": "CC1OC(OCCCCCCNC(=O)[C@@H]2CCCN2C(=O)[C@H](C)N)C(O)C(O)C1O", "note": "(stereo partly drawn)", "values": [
      {"measurement": "Stimulation", "setting": "[1]", "result": 0, "unit": "%"}
    ]},
    {"smiles": "CC1OC(OCCCCCCNC(=O)[C@@H]2CCC(=O)N2)C(O)C(O)C1O", "note": "(stereo partly drawn)", "values": [
      {"measurement": "Stimulation", "setting": "[1]", "result": 0, "unit": "%"}
    ]},
    {"smiles": "CC(C(=O)OCCCCCn1cnc2c(N(C)C)ncnc21)[C@H](C)CCCN=C(N)N", "note": "(stereo partly drawn)", "values": [
      {"measurement": "Stimulation", "setting": "[1]", "result": 0, "unit": "%"}
    ]},
    {"smiles": "C[C@H](N)C(=O)N[C@H](CCC(N)=O)C(=O)NCCCCCCO", "values": [
      {"measurement": "Stimulation", "setting": "[4]", "result": 41, "unit": "%"}
    ]},
    {"smiles": "CC1OC(OCCCCCCNC(=O)[C@@H](N)CCC(N)=O)C(O)C(O)C1O", "note": "(stereo partly drawn)", "values": [
      {"measurement": "Stimulation", "setting": "[5]", "result": 21, "unit": "%"},
      {"measurement": "Concentration", "setting": "Mus musculus [6]", "result": 100, "unit": "nM"}
    ]},
    {"smiles": "CC1OC(OCCCCCCCCCCCCNC(=O)[C@H](CCC(N)=O)NC(=O)[C@@H](C)N)C(O)C(O)C1O", "note": "(stereo partly drawn)", "values": [
      {"measurement": "Stimulation", "setting": "[7]", "result": 21, "unit": "%"}
    ]},
    {"smiles": "O=C1CC[C@@H](C(=O)NCCCCCCO)N1", "values": [
      {"measurement": "Stimulation", "setting": "[8]", "result": 61, "unit": "%"},
      {"measurement": "Concentration", "setting": "Mus musculus [9]", "result": 10, "unit": "pM"}
    ]},
    {"smiles": "CC[C@@H](C)[C@H](N)C(=O)N1CCC[C@H]1C(=O)NCCCCCCOC1OC(C)C(O)C(O)C1O", "note": "(stereo partly drawn)", "values": [
      {"measurement": "Stimulation", "setting": "[1]", "result": 0, "unit": "%"}
    ]},
    {"smiles": "C[C@H](N)C(=O)N1CCC[C@H]1C(=O)NCCCCCCO", "values": [
      {"measurement": "Stimulation", "setting": "[2]", "result": 0, "unit": "%"}
    ]},
    {"smiles": "CC1OC(SCCCCCCNC(=O)[C@H](CCC(N)=O)NC(=O)[C@@H](C)N)C(O)C(O)C1O", "note": "(stereo partly drawn)", "values": [
      {"measurement": "Stimulation", "setting": "[4]", "result": 41, "unit": "%"}
    ]},
    {"smiles": "CC1OC(OCCCCCCNC(=O)[C@H](CCC(N)=O)NC(=O)CCN)C(O)C(O)C1O", "note": "(stereo partly drawn)", "values": [
      {"measurement": "Stimulation", "setting": "[2]", "result": 0, "unit": "%"}
    ]},
    {"smiles": "C[C@@H](N)C(=O)N[C@@H](CCC(N)=O)C(=O)NCCCCCCO", "values": [
      {"measurement": "Stimulation", "setting": "[10]", "result": 101, "unit": "%"}
    ]},
    {"smiles": "C[C@H](N)C(=O)N[C@@H](CCC(N)=O)C(=O)NCCCCCCO", "values": [
      {"measurement": "Stimulation", "setting": "[11]", "result": 41, "unit": "%"}
    ]},
    {"smiles": "CC1OC(OCCCCCCNC(=O)[C@H](CCC(=O)O)NC(=O)[C@@H](C)N)C(O)C(O)C1O", "note": "(stereo partly drawn)", "values": [
      {"measurement": "Stimulation", "setting": "[11]", "result": 41, "unit": "%"},
      {"measurement": "Concentration", "setting": "Mus musculus [12]", "result": 10, "unit": "pM"}
    ]},
    {"smiles": "CC1OC(OCCCCCCNC(=O)[C@H](CCC(=O)O)NC(=O)[C@H](C)N)C(O)C(O)C1O", "note": "(stereo partly drawn)", "values": [
      {"measurement": "Stimulation", "setting": "[11]", "result": 41, "unit": "%"}
    ]},
    {"smiles": "CC1OC(OCCCCCCNC(=O)CC[C@H](NC(=O)[C@H](CCC(N)=O)NC(=O)[C@@H](C)N)C(=O)NCCCCCCOC2OC(C)C(O)C(O)C2O)C(O)C(O)C1O", "note": "(stereo partly drawn)", "values": [
      {"measurement": "Stimulation", "setting": "[2]", "result": 0, "unit": "%"}
    ]},
    {"smiles": "NC(=O)CC[C@H](N)C(=O)NCCCCCCO", "values": [
      {"measurement": "Stimulation", "setting": "[2]", "result": 0, "unit": "%"}
    ]}
  ]
}
